Measured values as given in ChEMBL document CHEMBL4350961, “Discovery of Pyrrolo[3,2- d]pyrimidin-4-one Derivatives as a New Class of Potent and Cell-Active Inhibitors of P300/CBP-Associated Factor Bromodomain” (J Med Chem, 2019).
The source made the active and inactive calls. The calls are words filed in the database; no cut-off is given here.

What was measured:
MEF [1] = assay: Effect on Guca1a gene expression in MEF cells at 2.5 uM measured after 48 hrs by RNA-sequencing analysis relative to control; type: functional, Mus musculus
Summary of the method: (§1)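 Mouse embryonic fibroblasts treated 48 h; negative-control enantiomer at 2.5 µM, DMSO as blank. Total RNA extracted with TRIzol, checked by NanoDrop, then RNA-seq with n = 3 per set. Genes called changed at >1.5-fold with p < 0.05 against blank.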

MEF [2] = assay: Effect on plekhb1 gene expression in MEF cells at 2.5 uM measured after 48 hrs by RNA-sequencing analysis relative to control; type: functional, Mus musculus
Summary of the method: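 MEF cells treated for 48 h with test compound, with (S,S) enantiomer at 2.5 µM as negative control and DMSO as blank; total RNA (TRIzol, n = 3 per set) analysed by RNA-seq; genes counted as changed at >1.5-fold, p < 0.05, relative to blank control.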

MEF [3] = assay: Effect on Nr4a3 gene expression in MEF cells at 2.5 uM measured after 48 hrs by RNA-sequencing analysis relative to control; type: functional, Mus musculus; summary of the method: as §1
MEF [4] = assay: Effect on S100a8 gene expression in MEF cells at 2.5 uM measured after 48 hrs by RNA-sequencing analysis relative to control; type: functional, Mus musculus; summary of the method: as §1
MEF [5] = assay: Effect on Gm3173 gene expression in MEF cells at 2.5 uM measured after 48 hrs by RNA-sequencing analysis relative to control; type: functional, Mus musculus; summary of the method: as §1
MEF [6] = assay: Effect on Pyhin1 gene expression in MEF cells at 2.5 uM measured after 48 hrs by RNA-sequencing analysis relative to control; type: functional, Mus musculus; summary of the method: as §1
MEF [7] = assay: Effect on Plekhg4 gene expression in MEF cells at 2.5 uM measured after 48 hrs by RNA-sequencing analysis relative to control; type: functional, Mus musculus; summary of the method: as §1
MEF [8] = assay: Effect on Aatk gene expression in MEF cells at 2.5 uM measured after 48 hrs by RNA-sequencing analysis relative to control; type: functional, Mus musculus; summary of the method: as §1
MEF [9] = assay: Effect on Hkdc1 gene expression in MEF cells at 2.5 uM measured after 48 hrs by RNA-sequencing analysis relative to control; type: functional, Mus musculus; summary of the method: as §1
MEF [10] = assay: Effect on Tnnt2 gene expression in MEF cells at 2.5 uM measured after 48 hrs by RNA-sequencing analysis relative to control; type: functional, Mus musculus; summary of the method: as §1
MEF [11] = assay: Effect on Dlx4 gene expression in MEF cells at 2.5 uM measured after 48 hrs by RNA-sequencing analysis relative to control; type: functional, Mus musculus; summary of the method: as §1
MEF [12] = assay: Effect on Bmp3 gene expression in MEF cells at 2.5 uM measured after 48 hrs by RNA-sequencing analysis relative to control; type: functional, Mus musculus; summary of the method: as §1
MEF [13] = assay: Effect on Srcin1 gene expression in MEF cells at 2.5 uM measured after 48 hrs by RNA-sequencing analysis relative to control; type: functional, Mus musculus; summary of the method: as §1
MEF [14] = assay: Effect on Snhg11 gene expression in MEF cells at 2.5 uM measured after 48 hrs by RNA-sequencing analysis relative to control; type: functional, Mus musculus; summary of the method: as §1
MEF [15] = assay: Effect on Prrg3 gene expression in MEF cells at 2.5 uM measured after 48 hrs by RNA-sequencing analysis relative to control; type: functional, Mus musculus; summary of the method: as §1
MEF [16] = assay: Effect on Klk9 gene expression in MEF cells at 2.5 uM measured after 48 hrs by RNA-sequencing analysis relative to control; type: functional, Mus musculus; summary of the method: as §1
MEF [17] = assay: Effect on Myh3 gene expression in MEF cells at 2.5 uM measured after 48 hrs by RNA-sequencing analysis relative to control; type: functional, Mus musculus; summary of the method: as §1
MEF [18] = assay: Effect on Cttnbp2 gene expression in MEF cells at 2.5 uM measured after 48 hrs by RNA-sequencing analysis relative to control; type: functional, Mus musculus; summary of the method: as §1
MEF [19] = assay: Effect on Tnfsf15 gene expression in MEF cells at 2.5 uM measured after 48 hrs by RNA-sequencing analysis relative to control; type: functional, Mus musculus; summary of the method: as §1
MEF [20] = assay: Effect on Clec5a gene expression in MEF cells at 2.5 uM measured after 48 hrs by RNA-sequencing analysis relative to control; type: functional, Mus musculus; summary of the method: as §1
MEF [21] = assay: Effect on Mpz gene expression in MEF cells at 2.5 uM measured after 48 hrs by RNA-sequencing analysis relative to control; type: functional, Mus musculus; summary of the method: as §1
MEF [22] = assay: Effect on LL6 gene expression in MEF cells at 2.5 uM measured after 48 hrs by RNA-sequencing analysis relative to control; type: functional, Mus musculus; summary of the method: as §1
MEF [23] = assay: Effect on Hpgd gene expression in MEF cells at 2.5 uM measured after 48 hrs by RNA-sequencing analysis relative to control; type: functional, Mus musculus; summary of the method: as §1
MEF [24] = assay: Effect on Gabra4 gene expression in MEF cells at 2.5 uM measured after 48 hrs by RNA-sequencing analysis relative to control; type: functional, Mus musculus; summary of the method: as §1
MEF [25] = assay: Effect on Nuggc gene expression in MEF cells at 2.5 uM measured after 48 hrs by RNA-sequencing analysis relative to control; type: functional, Mus musculus; summary of the method: as §1
MEF [26] = assay: Effect on Gucy1a3 gene expression in MEF cells at 2.5 uM measured after 48 hrs by RNA-sequencing analysis relative to control; type: functional, Mus musculus; summary of the method: as §1
MEF [27] = assay: Effect on Kcnk10 gene expression in MEF cells at 2.5 uM measured after 48 hrs by RNA-sequencing analysis relative to control; type: functional, Mus musculus; summary of the method: as §1
MEF [28] = assay: Effect on Unc5a gene expression in MEF cells at 2.5 uM measured after 48 hrs by RNA-sequencing analysis relative to control; type: functional, Mus musculus; summary of the method: as §1
MEF [29] = assay: Effect on Gabra3 gene expression in MEF cells at 2.5 uM measured after 48 hrs by RNA-sequencing analysis relative to control; type: functional, Mus musculus; summary of the method: as §1
[30] = target: Histone acetyltransferase KAT2B (Homo sapiens, UniProt Q92831); assay: Inhibition of Halo-tagged histone H3.3 binding to N-terminal Nano luciferase-fused full-length PCAF (unknown origin) expressed in HEK293T cells co-expressing C-terminal Halo-tagged histone H3.3 measured after 18 hrs by 618 fluorescent ligand-based BRET assay; type: cell-based
Summary of the method: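 HEK293T cells co-transfected with histone H3.3-HaloTag and PCAF-NanoLuc. After 20 h, cells replated at 2×10^5/ml in phenol red-free DMEM with 4% FBS, with or without 100 nM NanoBRET 618 ligand. Compound dilutions or DMSO added, then 18 h at 37 °C, 5% CO2. Nano-Glo substrate added; 610/460 nm ratio minus no-ligand blank, in mBU; n = 2 biological replicates.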

MEF [31] = assay: Effect on Pkdrej gene expression in MEF cells at 2.5 uM measured after 48 hrs by RNA-sequencing analysis relative to control; type: functional, Mus musculus; summary of the method: as §1
MEF [32] = assay: Effect on Erv3 gene expression in MEF cells at 2.5 uM measured after 48 hrs by RNA-sequencing analysis relative to control; type: functional, Mus musculus; summary of the method: as §1
MEF [33] = assay: Effect on Erbb3 gene expression in MEF cells at 2.5 uM measured after 48 hrs by RNA-sequencing analysis relative to control; type: functional, Mus musculus; summary of the method: as §1
MEF [34] = assay: Effect on Dmrta2 gene expression in MEF cells at 2.5 uM measured after 48 hrs by RNA-sequencing analysis relative to control; type: functional, Mus musculus; summary of the method: as §1
MEF [35] = assay: Effect on Acod1 gene expression in MEF cells at 2.5 uM measured after 48 hrs by RNA-sequencing analysis relative to control; type: functional, Mus musculus; summary of the method: as §1
MEF [36] = assay: Effect on Fmn2 gene expression in MEF cells at 2.5 uM measured after 48 hrs by RNA-sequencing analysis relative to control; type: functional, Mus musculus; summary of the method: as §1
MEF [37] = assay: Effect on Zfp551 gene expression in MEF cells at 2.5 uM measured after 48 hrs by RNA-sequencing analysis relative to control; type: functional, Mus musculus; summary of the method: as §1

| Compound | fold change (FC) (MEF [1]) | fold change (FC) (MEF [2]) | fold change (FC) (MEF [3]) | fold change (FC) (MEF [4]) | fold change (FC) (MEF [5]) | fold change (FC) (MEF [6]) | fold change (FC) (MEF [7]) | fold change (FC) (MEF [8]) | fold change (FC) (MEF [9]) | fold change (FC) (MEF [10]) | fold change (FC) (MEF [11]) | fold change (FC) (MEF [12]) | fold change (FC) (MEF [13]) | fold change (FC) (MEF [14]) | fold change (FC) (MEF [15]) | fold change (FC) (MEF [16]) | fold change (FC) (MEF [17]) | fold change (FC) (MEF [18]) | fold change (FC) (MEF [19]) | fold change (FC) (MEF [20]) | also measured |
| --- | --- | --- | --- | --- | --- | --- | --- | --- | --- | --- | --- | --- | --- | --- | --- | --- | --- | --- | --- | --- | --- |
| CN1C[C@@H](Nc2nc3cc[nH]c3c(=O)n2C)C[C@@H](c2ccc3c(c2)OCCO3)C1 | >1.5 | >1.5 | >1.5 | >1.5 | >1.5 | >1.5 | >1.5 | >1.5 | >1.5 | >1.5 | >1.5 | >1.5 | >1.5 | >1.5 | >1.5 | >1.5 | >1.5 | >1.5 | >1.5 | >1.5 | fold change (FC) (MEF [21]): >1.5; fold change (FC) (MEF [22]): >1.5; fold change (FC) (MEF [23]): >1.5; fold change (FC) (MEF [24]): >1.5; fold change (FC) (MEF [25]): >1.5; fold change (FC) (MEF [26]): >1.5; fold change (FC) (MEF [27]): >1.5; fold change (FC) (MEF [28]): >1.5; fold change (FC) (MEF [29]): >1.5; inhibition [30]: inactive; fold change (FC) (MEF [31]): >1.5; fold change (FC) (MEF [32]): >1.5; fold change (FC) (MEF [33]): >1.5; fold change (FC) (MEF [34]): >1.5; fold change (FC) (MEF [35]): >1.5; fold change (FC) (MEF [36]): >1.5; fold change (FC) (MEF [37]): >1.5 |
| CN1C[C@H](Nc2nc3cc[nH]c3c(=O)n2C)C[C@H](c2ccc3c(c2)OCCO3)C1 | >1.5 | >1.5 | >1.5 | >1.5 | >1.5 | >1.5 | >1.5 | >1.5 | >1.5 | >1.5 | >1.5 | >1.5 | >1.5 | >1.5 | >1.5 | >1.5 | >1.5 | >1.5 | >1.5 | >1.5 | fold change (FC) (MEF [21]): >1.5; fold change (FC) (MEF [22]): >1.5; fold change (FC) (MEF [23]): >1.5; fold change (FC) (MEF [24]): >1.5; fold change (FC) (MEF [25]): >1.5; fold change (FC) (MEF [26]): >1.5; fold change (FC) (MEF [27]): >1.5; fold change (FC) (MEF [28]): >1.5; fold change (FC) (MEF [29]): >1.5; IC50 [30]: 118 nM; inhibition [30]: Dose-dependent effect; fold change (FC) (MEF [31]): >1.5; fold change (FC) (MEF [32]): >1.5; fold change (FC) (MEF [33]): >1.5; fold change (FC) (MEF [34]): >1.5; fold change (FC) (MEF [35]): >1.5; fold change (FC) (MEF [36]): >1.5; fold change (FC) (MEF [37]): >1.5 |
